Converted amounts (≈) assume the structure as drawn.
Key:
Format in all cases: functional
[1] = tested on: Candida albicans; assay: Antimicrobial activity against Candida albicans after 24 hrs by NCCLS method
In short: (§1)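 Broth serial-dilution MIC in 96-well plates, RPMI 1640 buffered with 0.165 M MOPS. Strains from ATCC or clinical isolates; fluconazole reference. MIC = lowest concentration giving ≥80% growth inhibition (turbidity) versus drug-free control. Read at 24 h for Candida spp., 72 h for C. neoformans, 7 days for filamentous fungi.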

[2] = tested on: Cryptococcus neoformans; assay: Antimicrobial activity against Cryptococcus neoformans after 72 hrs by NCCLS method; in short: as §1
[3] = tested on: Candida tropicalis; assay: Antimicrobial activity against Candida tropicalis after 24 hrs by NCCLS method; in short: as §1
[4] = tested on: Trichophyton rubrum; assay: Antimicrobial activity against Trichophyton rubrum after 7 days by NCCLS method; details: 168 h; in short: as §1
[5] = tested on: Aspergillus fumigatus; assay: Antimicrobial activity against Aspergillus fumigatus after 7 days by NCCLS method; details: 168 h; in short: as §1
[6] = tested on: Nannizzia gypsea; assay: Antimicrobial activity against Microsporum gypseum after 7 days by NCCLS method; details: 168 h; in short: as §1
[7] = tested on: Candida albicans; assay: Antimicrobial activity against fluconazole resistant Candida albicans clinical isolate after 24 hrs by NCCLS method
In short: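 Broth serial dilution in RPMI 1640 buffered with 0.165 M MOPS; clinical isolate. MIC80 is the lowest concentration giving 80% or greater turbidity reduction relative to the drug-free growth control, read at 24 h for Candida. Fluconazole is the reference drug.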

[8] = tested on: Candida parapsilosis; assay: Antimicrobial activity against Candida parapsilosis after 24 hrs by NCCLS method; details: Lodderomyces parapsilosis; in short: as §1
[9] = tested on: Pichia kudriavzevii; assay: Antimicrobial activity against Candida krusei after 24 hrs by NCCLS method; in short: as §1

SMILES	MIC80 [1]	MIC80 [2]	MIC80 [3]	MIC80 [4]	MIC80 [5]	MIC80 [6]	MIC80 [7]	MIC80 [8]	MIC80 [9]
CCCCCCNCc1nc2ccccc2[nH]1	1 µg/mL (≈ 4.32 µM)	> 64 µg/mL	> 64 µg/mL	64 µg/mL (≈ 277 µM)	> 64 µg/mL	> 64 µg/mL	> 64 µg/mL		
CCCCCCCNCc1nc2ccccc2[nH]1	> 64 µg/mL	64 µg/mL (≈ 261 µM)	> 64 µg/mL	64 µg/mL (≈ 261 µM)	> 64 µg/mL	> 64 µg/mL	32 µg/mL (≈ 130 µM)		
CCCCCCCCNCc1nc2ccccc2[nH]1	> 64 µg/mL	16 µg/mL (≈ 61.7 µM)	16 µg/mL (≈ 61.7 µM)	16 µg/mL (≈ 61.7 µM)	32 µg/mL (≈ 123 µM)	16 µg/mL (≈ 61.7 µM)	16 µg/mL (≈ 61.7 µM)		
CCCCCCNCc1nc2ccccc2o1	64 µg/mL (≈ 275 µM)	64 µg/mL (≈ 275 µM)	64 µg/mL (≈ 275 µM)	16 µg/mL (≈ 68.9 µM)	> 64 µg/mL	16 µg/mL (≈ 68.9 µM)	> 64 µg/mL		
CCCCCCCNCc1nc2ccccc2o1	64 µg/mL (≈ 260 µM)	16 µg/mL (≈ 64.9 µM)	64 µg/mL (≈ 260 µM)	16 µg/mL (≈ 64.9 µM)	64 µg/mL (≈ 260 µM)	16 µg/mL (≈ 64.9 µM)	64 µg/mL (≈ 260 µM)		
CCCCCCCCNCc1nc2ccccc2o1	64 µg/mL (≈ 246 µM)	1 µg/mL (≈ 3.84 µM)	16 µg/mL (≈ 61.4 µM)	4 µg/mL (≈ 15.4 µM)	32 µg/mL (≈ 123 µM)	8 µg/mL (≈ 30.7 µM)	64 µg/mL (≈ 246 µM)		
CCCCCCNCc1nc2ccccc2s1	64 µg/mL (≈ 258 µM)	64 µg/mL (≈ 258 µM)	64 µg/mL (≈ 258 µM)	64 µg/mL (≈ 258 µM)	> 64 µg/mL	64 µg/mL (≈ 258 µM)	64 µg/mL (≈ 258 µM)		
CCCCCCCNCc1nc2ccccc2s1	64 µg/mL (≈ 244 µM)	64 µg/mL (≈ 244 µM)	64 µg/mL (≈ 244 µM)	16 µg/mL (≈ 61 µM)	> 64 µg/mL	16 µg/mL (≈ 61 µM)	32 µg/mL (≈ 122 µM)		
CCCCCCCCNCc1nc2ccccc2s1	64 µg/mL (≈ 232 µM)	16 µg/mL (≈ 57.9 µM)	64 µg/mL (≈ 232 µM)	16 µg/mL (≈ 57.9 µM)	> 64 µg/mL	64 µg/mL (≈ 232 µM)	> 64 µg/mL		
CCCCCCn1cnc2ccc(C)cc2c1=O	> 64 µg/mL	> 64 µg/mL	> 64 µg/mL		> 64 µg/mL			> 64 µg/mL	> 64 µg/mL
CCCCCCCn1cnc2ccc(C)cc2c1=O	> 64 µg/mL	> 64 µg/mL	> 64 µg/mL		64 µg/mL (≈ 248 µM)			> 64 µg/mL	> 64 µg/mL
CCCCCCCCn1cnc2ccc(C)cc2c1=O	> 64 µg/mL	> 64 µg/mL	> 64 µg/mL		> 64 µg/mL			> 64 µg/mL	> 64 µg/mL
CCCCCCN1CCc2c(c3cc(F)ccc3n2C)C1	> 64 µg/mL	> 64 µg/mL	> 64 µg/mL		> 64 µg/mL			> 64 µg/mL	> 64 µg/mL
CCCCCCCN1CCc2c(c3cc(F)ccc3n2C)C1	64 µg/mL (≈ 212 µM)	> 64 µg/mL	> 64 µg/mL		64 µg/mL (≈ 212 µM)			64 µg/mL (≈ 212 µM)	> 64 µg/mL

From ChEMBL document CHEMBL1770107, “Design and synthesis of antifungal benzoheterocyclic derivatives by scaffold hopping” (2011)
